Assay results reported in ChEMBL document CHEMBL3351523 (Bioorg Med Chem, 2014).

Key:
[1] = system: Respiratory syncytial virus; experiment: Antiviral activity against Respiratory syncytial virus infected in african green monkey Vero 76 cells assessed as reduction in plaque number after 5 days by plaque reduction assay; assay type: functional, organism-based; conditions: human respiratory syncytial virus, 120 h
Coxsackievirus B5 = experiment: Antiviral activity against Coxsackievirus B5 infected in african green monkey Vero 76 cells assessed as reduction in plaque number after 3 days by plaque reduction assay; assay type: functional, organism-based; conditions: Enterovirus B, 72 h
[2] = system: Bovine viral diarrhea virus 1; experiment: Antiviral activity against Bovine viral diarrhea virus infected in MDBK cells assessed as inhibition of virus-induced cytopathogenicity after 3 to 4 days by MTT assay; assay type: functional, organism-based; conditions: Bovine viral diarrhea virus isolates and strains
[3] = Cytotoxicity against mock-infected BHK21 cells after 48 to 96 hrs by MTT assay; assay type: functional; conditions: Mesocricetus auratus, BHK-21
In short: (§1)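 Mock-infected MDBK (6 × 10^5 cells/mL; MEM-E, 10% horse serum, 1 mM pyruvate) or BHK (1 × 10^6 cells/mL; MEM-E, 10% FBS) cells were incubated at 37 °C, 5% CO2 with serial dilutions from 100 µM, 1:5. Viability by MTT after 48–96 h. CC50 from linear regression against untreated controls.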

Vaccinia virus = experiment: Antiviral activity against Vaccinia Virus infected in african green monkey Vero 76 cells assessed as reduction in plaque number after 3 days by plaque reduction assay; assay type: functional, organism-based; conditions: Orthopoxvirus vaccinia, 72 h
[4] = Cytotoxicity against mock-infected human MT4 cells after 96 hrs by MTT assay; assay type: cell-based
In short: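 Exponentially growing MT-4 cells were seeded at 1 × 10^5 cells/mL in RPMI-1640 with 10% FBS and held at 37 °C, 5% CO2 with serial compound dilutions. Viability was read by MTT after 96 h. CC50 from linear regression against untreated controls.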

Poliovirus 1 = experiment: Antiviral activity against Poliovirus type 1 Sabin strain infected in african green monkey Vero 76 cells assessed as reduction in plaque number after 2 days by plaque reduction assay; assay type: functional, organism-based; conditions: Enterovirus C, 48 h
[5] = Cytotoxicity against mock-infected african green monkey Vero 76 cells after 48 to 96 hrs by MTT assay; assay type: cell-based; conditions: chlorocebus sabaeus, mock-infected Vero 76 cells
[6] = Cytotoxicity against mock-infected MDBK cells after 48 to 96 hrs by MTT assay; assay type: cell-based, Bos taurus; conditions: cattle; in short: as §1
Reovirus sp. = experiment: Antiviral activity against Reovirus type-1 infected in BHK21 cells assessed as inhibition of virus-induced cytopathogenicity after 3 to 4 days by MTT assay; assay type: functional, organism-based; conditions: BHK-21
[7] = Selectivity index, ratio of CC50 for african green monkey Vero 76 cells to EC50 for Coxsackievirus B5; assay type: toxicity, cell-based; conditions: read-out: Ratio CC50/EC50
In short: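 Mock-infected Vero-76 cells were tested in parallel on the same 24-well plates as the plaque assays (seeding 4 × 10^5 cells/mL, D-MEM with FBS), with serial compound dilutions at 37 °C, 5% CO2. Viability was read after 48–96 h by crystal violet staining. CC50 by linear regression; selectivity index = Vero-76 CC50/EC50 for CVB-5 or RSV.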

Yellow fever virus = experiment: Antiviral activity against Yellow fever virus infected in BHK21 cells assessed as inhibition of virus-induced cytopathogenicity after 3 to 4 days by MTT assay; assay type: functional, organism-based; conditions: BHK-21
Human alphaherpesvirus 1 = experiment: Antiviral activity against HSV1 infected in african green monkey Vero 76 cells assessed as reduction in plaque number after 3 days by plaque reduction assay; assay type: functional, organism-based; conditions: Human alphaherpesvirus 1, Vero, 72 h
[8] = system: Vesicular stomatitis virus; experiment: Antiviral activity against Vesicular stomatitis virus infected in african green monkey Vero 76 cells assessed as reduction in plaque number after 2 days by plaque reduction assay; assay type: functional, organism-based; conditions: 48 h
[9] = system: Human immunodeficiency virus 1; experiment: Antiviral activity against HIV1 infected in human MT4 cells assessed as inhibition of virus-induced cytopathogenicity after 4 days by MTT assay; assay type: functional, organism-based; conditions: Human immunodeficiency virus 1, MT4, 96 h
In short: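 MT-4 cells (1 × 10^4/well in RPMI) were infected acutely with HIV-1 IIIB, 100 CCID50 (m.o.i. 0.01), with serial dilutions from 100 µM, 1:5. After 4 days at 37 °C, protection from virus-induced cytopathogenicity was read by MTT. EC50 came from linear regression against untreated controls.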

| Compound | EC50 [1] [µM] | EC50 (Coxsackievirus B5) [µM] | EC50 [2] [µM] | CC50 [3] [µM] | EC50 (Vaccinia virus) [µM] | CC50 at 96 h [4] [µM] | EC50 (Poliovirus 1) [µM] | CC50 [5] [µM] | CC50 [6] [µM] | EC50 (Reovirus sp.) [µM] | selectivity ratio [7] | EC50 (Yellow fever virus) [µM] | EC50 (Human alphaherpesvirus 1) [µM] | EC50 [8] [µM] | EC50 [9] [µM] |
| --- | --- | --- | --- | --- | --- | --- | --- | --- | --- | --- | --- | --- | --- | --- | --- |
| c1ccc(-c2nc3ccccc3n2[C@H]2CCCN3CCCC[C@H]23)cc1 | > 100 | 80 | > 100 | > 100 | > 100 | > 100 | > 100 | ≥ 100 | > 100 | > 100 | > 1.25 | > 100 | > 100 | 68 | > 100 |
| Clc1ccc2nc(-c3ccccc3)n([C@@H]3CCCN4CCCC[C@H]34)c2c1 | > 100 | 32 | 40 | > 100 | > 100 | > 100 | > 100 | ≥ 100 | > 100 | > 100 | > 3.12 | > 100 | > 100 | > 100 | > 100 |
| FC(F)(F)c1ccc2c(c1)nc(-c1ccc(Cl)cc1)n2C[C@@H]1CCCN2CCCC[C@H]12 | > 100 | 14 | > 100 | 75 | > 100 | 24 | > 100 | 24 | 40 | > 100 | 1.71 | > 100 | > 100 | > 100 | > 100 |
| Oc1ccc(-c2nc3cc(C(F)(F)F)ccc3n2C[C@@H]2CCCN3CCCC[C@H]23)cc1 | > 100 | 26 | > 100 | 60 | > 100 | 21 | > 100 | 78 | 48 | 32 | 3 | > 100 | > 100 | > 100 | > 100 |
| COc1ccc(-c2nc3cc(C(F)(F)F)ccc3n2C[C@H]2CCCN3CCCC[C@H]23)cc1 | > 100 | 54 | > 100 | 30 | > 100 | 42 | > 100 | > 100 | 57 | > 100 | > 1.85 | > 100 | > 100 | > 100 | > 100 |
| CCN(CC)CCCn1c(Cc2ccc(Cl)c(Cl)c2)nc2cc(C(F)(F)F)ccc21 | > 100 | 17 | > 100 | > 100 | > 100 | 40 | 63 | > 100 | 26 | > 100 | > 5.88 | > 100 | > 100 | > 100 | > 100 |
| Clc1ccc(Cc2nc3cc(Cl)c(Cl)cc3n2C[C@@H]2CCCN3CCCC[C@H]23)cc1 | > 100 | 28 | > 100 | 30 | > 100 | 17 | > 100 | > 100 | > 100 | > 100 | > 3.57 | > 100 | > 100 | > 100 | > 100 |
| FC(F)(F)c1ccc2c(c1)nc(Cc1ccccc1)n2C[C@@H]1CCCN2CCCC[C@H]12 | > 100 | 10 | > 100 | 15 | > 100 | > 100 | 60 | > 100 | > 100 | > 100 | > 10 | > 100 | > 100 | > 100 | > 100 |
| FC(F)(F)c1ccc2c(c1)nc(Cc1ccccc1)n2C[C@H]1CCCN2CCCC[C@H]12 | > 100 | 75 | > 100 | 25 | > 100 | 100 | > 100 | 93 | 28 | > 100 | 1.24 | > 100 | > 100 | > 100 | > 100 |
| Nc1ccc(Cc2nc3ccccc3[nH]2)cc1 | > 100 | 17 | > 100 | > 100 | > 100 | > 100 | 58 | > 100 | > 100 | > 100 | > 5.88 | > 100 | > 100 | > 100 | > 100 |
| FC(F)(F)c1ccc2[nH]c(Cc3ccc(Cl)cc3)nc2c1 | > 100 | 26 | > 100 | 20 | > 100 | > 100 | > 100 | 70 | 16 | > 100 | 2.69 | > 100 | > 100 | > 100 | > 100 |
| COc1ccc(Cc2nc3cc(C(F)(F)F)ccc3[nH]2)cc1 | > 100 | 20 | > 100 | 60 | > 100 | 69 | > 100 | 92 | 56 | > 100 | 4.6 | > 100 | > 100 | > 100 | > 100 |
| FC(F)(F)c1ccc2c(c1)nc(CC1=CCCC1)n2C[C@@H]1CCCN2CCCC[C@H]12 | > 100 | > 100 | > 100 | 30 | > 100 | 5 | > 100 | > 100 | 50 | > 100 | – | > 100 | 30 | > 100 | > 100 |
| CCOCc1nc2ccccc2[nH]1 | > 100 | > 100 | > 100 | > 100 | > 100 | > 100 | > 100 | > 100 | > 100 | > 100 | – | > 100 | > 100 | > 100 | > 100 |
| c1ccc(-n2c(C[C@@H]3CCCN4CCCC[C@H]34)nc3ccccc32)cc1 | > 100 | 49 | 89 | 30 | > 100 | 33 | > 100 | > 100 | > 100 | > 100 | > 2.04 | > 100 | > 100 | > 100 | > 100 |
| CCc1nc2ccccc2[nH]1 | > 100 | > 100 | > 100 | > 100 | > 100 | > 100 | > 100 | > 100 | > 100 | > 100 | – | > 100 | > 100 | > 100 | > 100 |
| C[C@@]1(O)[C@H](O)[C@@H](CO)O[C@H]1n1cnc2c(=O)[nH]c(N)nc21 [2'-B-METHYL-GUANOSINE] | > 100 | 20 | – | 90 | > 100 | > 100 | > 100 | > 100 | > 100 | 2.4 | > 5 | > 100 | > 100 | > 100 | – |
